The values that follow come from ChEMBL document CHEMBL5678802, “Small-molecule p21-activated kinase inhibitor PF-3758309 is a potent inhibitor of oncogenic signaling and tumor growth” (Proc Natl Acad Sci U S A, 2010).

Test [1] can be described thus: Antiproliferative activity against human GTL16S4 acquired resistance cells assessed as inhibition of cell proliferation incubated for 3 days by CellTiter-Glo Luminescent Cell Viability Assay. Type of test: functional, cell-based. To be noted: 72 h. Summed up: (§1)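 Cancer cell lines seeded in 384-well plates on day 1; compound added on day 2 and left for 3 days. On day 5 all medium was aspirated, and viable cells were quantified by CellTiter-Glo luminescence, which measures cellular ATP. Dose-dependent effects on proliferation were determined.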

In a further test the test system is NCI-H1573. Briefly: Antiproliferative activity against human NCI-H1573 cells assessed as inhibition of cell proliferation incubated for 3 days by CellTiter-Glo Luminescent Cell Viability Assay. As to conditions: NCI-H1573, 72 h. Type of test: functional, cell-based. In a few lines: as §1
A further test relates to NCI-H23. Briefly: Antiproliferative activity against human NCI-H23 cells assessed as inhibition of cell proliferation incubated for 3 days by CellTiter-Glo Luminescent Cell Viability Assay. Type of test: functional, cell-based. As to conditions: NCI-H23, 72 h. Summed up: (§2)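 Cells of each line were plated in 384-well plates on day 1 and exposed to compound from day 2 for 3 days. On day 5 all medium was aspirated. Viable cell number was read by CellTiter-Glo luminescence, which quantifies cellular ATP.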

For another test, the system named is PANC-1. The test can be described thus: Antiproliferative activity against human PANC-1 cells assessed as inhibition of cell proliferation incubated for 3 days by CellTiter-Glo Luminescent Cell Viability Assay. To be noted: PANC-1, 72 h. Type of test: functional, cell-based. Summed up:
as §2

The test system of a further test is HCC827. Briefly: Inhibition of anchorage independent cell growth in human HCC827 cells incubated for 6 days by Alamar blue reagent based fluorescence plate reader analysis. Type of test: functional. As to conditions: HCC827, 144 h. (In general: Alamar Blue is a resazurin reagent that responds to reducing activity.)
A further test relates to NCI-H358. The test can be described thus: Inhibition of anchorage independent cell growth in human NCI-H358 cells incubated for 6 days by Alamar blue reagent based fluorescence plate reader analysis. To be noted: NCI-H358, 144 h. Type of test: functional.
In the next test the test system is HCC38. Briefly: Antiproliferative activity against human HCC38 cells assessed as inhibition of cell proliferation incubated for 3 days by CellTiter-Glo Luminescent Cell Viability Assay. Type of test: functional, cell-based. As to conditions: HCC38, 72 h. In a few lines: as §1
On the technique in general: In ATP-based viability assays light output follows the ATP content of the culture.

The next test concerns MDA-MB-468. The test can be described thus: Antiproliferative activity against human MDA-MB-468 cells assessed as inhibition of cell proliferation incubated for 3 days by CellTiter-Glo Luminescent Cell Viability Assay. Type of test: functional, cell-based. To be noted: MDA-MB-468, 72 h. In a few lines:
as §1

The test system of a further test is MDA-MB-436. The test can be described thus: Antiproliferative activity against human MDA-MB-436 cells assessed as inhibition of cell proliferation incubated for 3 days by CellTiter-Glo Luminescent Cell Viability Assay. As to conditions: MDA-MB-436, 72 h. Type of test: functional, cell-based. Summed up:
as §1

Another test concerns MDA-MB-361. Briefly: Antiproliferative activity against human MDA-MB-361 cells assessed as inhibition of cell proliferation incubated for 3 days by CellTiter-Glo Luminescent Cell Viability Assay. Type of test: functional, cell-based. To be noted: MDA-MB-361, 72 h. In a few lines:
as §1

For test [2], the target named is T1, Tyrosine-protein kinase Fyn (Homo sapiens, UniProt P06241). The test can be described thus: Inhibition of human FYN in presence of ATP relative to control. As to conditions: concentration not given here.
Target sequence in this assay (P06241 2-537 limits assumed): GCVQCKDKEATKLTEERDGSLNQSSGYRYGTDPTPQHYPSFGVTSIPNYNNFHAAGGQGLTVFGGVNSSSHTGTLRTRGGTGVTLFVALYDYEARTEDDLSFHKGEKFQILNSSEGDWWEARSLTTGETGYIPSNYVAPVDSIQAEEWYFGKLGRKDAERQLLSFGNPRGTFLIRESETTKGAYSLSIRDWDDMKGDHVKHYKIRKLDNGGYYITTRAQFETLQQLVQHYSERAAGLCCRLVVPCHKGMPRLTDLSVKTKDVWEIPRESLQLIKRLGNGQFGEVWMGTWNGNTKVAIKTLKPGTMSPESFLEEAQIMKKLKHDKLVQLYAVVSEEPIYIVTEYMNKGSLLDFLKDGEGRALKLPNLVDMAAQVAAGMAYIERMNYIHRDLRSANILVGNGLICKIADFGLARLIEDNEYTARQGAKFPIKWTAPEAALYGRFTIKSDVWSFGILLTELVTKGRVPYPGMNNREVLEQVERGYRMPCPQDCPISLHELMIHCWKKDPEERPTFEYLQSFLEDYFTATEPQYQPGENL
The target in test [3] is T1, Tyrosine-protein kinase Fyn. Briefly: Inhibition of human FYN assessed as inhibition constant in presence of ATP.
Target sequence in this assay (P06241 whole entry): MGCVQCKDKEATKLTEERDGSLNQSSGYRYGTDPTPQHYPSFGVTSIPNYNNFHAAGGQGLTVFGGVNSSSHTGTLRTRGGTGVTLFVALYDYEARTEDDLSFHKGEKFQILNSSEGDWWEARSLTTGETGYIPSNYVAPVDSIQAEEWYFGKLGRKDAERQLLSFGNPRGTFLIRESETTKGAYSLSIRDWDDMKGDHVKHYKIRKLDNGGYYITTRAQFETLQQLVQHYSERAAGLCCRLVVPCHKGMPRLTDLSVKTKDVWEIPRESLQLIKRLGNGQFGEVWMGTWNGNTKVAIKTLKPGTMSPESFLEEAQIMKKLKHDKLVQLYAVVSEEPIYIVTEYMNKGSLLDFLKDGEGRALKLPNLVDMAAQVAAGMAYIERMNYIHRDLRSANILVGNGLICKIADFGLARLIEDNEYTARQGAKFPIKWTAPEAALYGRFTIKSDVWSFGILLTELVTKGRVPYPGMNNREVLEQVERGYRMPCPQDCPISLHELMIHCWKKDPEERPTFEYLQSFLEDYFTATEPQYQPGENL
Test [4] concerns the target Tyrosine-protein kinase Yes (Homo sapiens, UniProt P07947). The test can be described thus: Inhibition of human YES1 in presence of ATP.
The target in test [5] is Proto-oncogene tyrosine-protein kinase Src (Homo sapiens, UniProt P12931). Briefly: Inhibition of human SRC in presence of ATP.
Sequence of Proto-oncogene tyrosine-protein kinase Src (P12931 2-536 limits assumed): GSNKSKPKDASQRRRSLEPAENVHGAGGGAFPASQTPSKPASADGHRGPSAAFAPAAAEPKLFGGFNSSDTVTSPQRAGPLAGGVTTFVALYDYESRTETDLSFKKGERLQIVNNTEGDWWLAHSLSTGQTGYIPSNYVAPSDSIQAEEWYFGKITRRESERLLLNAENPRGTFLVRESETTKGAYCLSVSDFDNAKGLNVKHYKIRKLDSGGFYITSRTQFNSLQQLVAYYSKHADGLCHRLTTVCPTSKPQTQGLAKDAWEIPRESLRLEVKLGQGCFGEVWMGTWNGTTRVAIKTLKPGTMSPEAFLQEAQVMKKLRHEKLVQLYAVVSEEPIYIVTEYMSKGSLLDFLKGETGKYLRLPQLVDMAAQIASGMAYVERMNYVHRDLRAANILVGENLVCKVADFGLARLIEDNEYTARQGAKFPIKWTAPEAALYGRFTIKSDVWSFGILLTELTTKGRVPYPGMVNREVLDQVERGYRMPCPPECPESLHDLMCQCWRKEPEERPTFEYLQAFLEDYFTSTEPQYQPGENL
The target of test [6] is High affinity nerve growth factor receptor (Homo sapiens, UniProt P04629). Briefly: Inhibition of human TRKa in presence of ATP.
Sequence of High affinity nerve growth factor receptor (P04629 whole entry): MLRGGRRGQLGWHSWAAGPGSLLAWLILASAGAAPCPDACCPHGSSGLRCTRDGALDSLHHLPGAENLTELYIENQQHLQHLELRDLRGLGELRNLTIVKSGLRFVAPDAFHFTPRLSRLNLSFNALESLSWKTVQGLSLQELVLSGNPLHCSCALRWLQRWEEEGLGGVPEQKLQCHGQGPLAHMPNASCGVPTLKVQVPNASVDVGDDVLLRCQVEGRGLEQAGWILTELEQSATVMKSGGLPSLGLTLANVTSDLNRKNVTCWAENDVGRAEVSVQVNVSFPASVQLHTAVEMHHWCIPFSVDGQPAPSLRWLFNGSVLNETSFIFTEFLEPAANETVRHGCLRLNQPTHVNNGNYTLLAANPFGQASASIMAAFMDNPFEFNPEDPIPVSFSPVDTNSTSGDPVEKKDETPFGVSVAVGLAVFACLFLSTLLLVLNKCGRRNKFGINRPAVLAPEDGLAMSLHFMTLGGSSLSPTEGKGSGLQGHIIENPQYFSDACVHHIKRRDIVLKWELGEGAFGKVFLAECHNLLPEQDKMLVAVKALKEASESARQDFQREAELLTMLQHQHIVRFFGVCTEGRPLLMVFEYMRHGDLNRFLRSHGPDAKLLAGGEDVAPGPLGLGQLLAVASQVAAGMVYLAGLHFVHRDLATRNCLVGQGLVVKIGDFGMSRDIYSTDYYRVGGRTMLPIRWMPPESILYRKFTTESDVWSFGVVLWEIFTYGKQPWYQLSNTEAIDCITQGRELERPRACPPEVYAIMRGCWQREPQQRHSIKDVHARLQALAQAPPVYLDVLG
The target of test [7] is T2, Receptor-type tyrosine-protein kinase FLT3 (Homo sapiens, UniProt P36888).
T2 sequence (P36888 whole entry): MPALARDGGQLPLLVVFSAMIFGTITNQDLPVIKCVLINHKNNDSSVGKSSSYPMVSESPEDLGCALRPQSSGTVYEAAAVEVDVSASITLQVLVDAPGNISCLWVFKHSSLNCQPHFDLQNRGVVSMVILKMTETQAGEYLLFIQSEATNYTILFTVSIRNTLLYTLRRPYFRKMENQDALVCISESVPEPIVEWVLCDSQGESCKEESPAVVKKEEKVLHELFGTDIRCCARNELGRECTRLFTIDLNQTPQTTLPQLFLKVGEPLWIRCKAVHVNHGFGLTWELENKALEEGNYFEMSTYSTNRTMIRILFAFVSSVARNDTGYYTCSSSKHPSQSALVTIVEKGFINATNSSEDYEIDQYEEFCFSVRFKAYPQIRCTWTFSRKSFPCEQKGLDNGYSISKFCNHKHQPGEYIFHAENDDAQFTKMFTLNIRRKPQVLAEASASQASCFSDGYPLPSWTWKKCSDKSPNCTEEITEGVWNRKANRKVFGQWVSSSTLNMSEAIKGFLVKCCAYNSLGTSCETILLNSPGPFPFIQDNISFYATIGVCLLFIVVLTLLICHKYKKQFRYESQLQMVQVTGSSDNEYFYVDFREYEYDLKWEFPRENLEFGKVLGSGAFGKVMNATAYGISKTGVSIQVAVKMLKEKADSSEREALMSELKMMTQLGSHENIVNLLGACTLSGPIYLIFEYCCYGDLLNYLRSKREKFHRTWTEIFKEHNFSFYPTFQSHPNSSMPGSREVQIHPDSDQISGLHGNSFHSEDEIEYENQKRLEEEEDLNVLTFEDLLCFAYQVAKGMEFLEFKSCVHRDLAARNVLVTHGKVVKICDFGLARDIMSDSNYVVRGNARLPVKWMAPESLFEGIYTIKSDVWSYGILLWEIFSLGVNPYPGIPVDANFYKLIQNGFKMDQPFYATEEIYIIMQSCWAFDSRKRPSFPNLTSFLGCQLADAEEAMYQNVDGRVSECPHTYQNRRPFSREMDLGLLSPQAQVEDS
Briefly: Inhibition of human FLT3 in presence of ATP by cellular assay.

The target of test [8] is Protein kinase C theta type (Homo sapiens, UniProt Q04759). The test can be described thus: Inhibition of human PKCtheta in presence of ATP by cellular assay.
Sequence of Protein kinase C theta type (Q04759 whole entry): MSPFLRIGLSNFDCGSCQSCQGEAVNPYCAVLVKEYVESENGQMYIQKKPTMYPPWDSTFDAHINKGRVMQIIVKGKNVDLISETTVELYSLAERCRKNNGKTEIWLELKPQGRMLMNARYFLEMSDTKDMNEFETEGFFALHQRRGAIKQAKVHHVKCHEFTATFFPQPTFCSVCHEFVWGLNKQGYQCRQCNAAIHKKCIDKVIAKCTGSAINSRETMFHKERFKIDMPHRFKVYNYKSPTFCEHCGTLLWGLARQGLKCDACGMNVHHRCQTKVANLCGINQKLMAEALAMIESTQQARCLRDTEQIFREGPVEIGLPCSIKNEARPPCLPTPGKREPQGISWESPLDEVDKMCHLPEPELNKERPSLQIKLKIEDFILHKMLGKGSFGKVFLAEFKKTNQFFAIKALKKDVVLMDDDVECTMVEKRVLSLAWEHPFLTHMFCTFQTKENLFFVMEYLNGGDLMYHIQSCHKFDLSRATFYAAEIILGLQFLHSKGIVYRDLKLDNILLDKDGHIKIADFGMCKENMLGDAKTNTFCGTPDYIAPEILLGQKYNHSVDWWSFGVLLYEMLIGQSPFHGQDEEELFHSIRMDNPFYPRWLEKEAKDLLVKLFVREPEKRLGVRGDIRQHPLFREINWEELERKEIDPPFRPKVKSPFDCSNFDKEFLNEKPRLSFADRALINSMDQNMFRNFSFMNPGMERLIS
Test [9] deals with HCT-116. The test can be described thus: Induction of cell cycle arrest in human HCT-116 cells assessed as accumulation of cells at G0/G1 phase at 100 nM measured after 48 hrs by fluorescence activated cell sorter analysis (reference value: 50.74%). Type of test: functional.
The subject of the next test is M24met. The test can be described thus: Antitumor activity against human M24met cells xenografted in nude mouse assessed as tumor growth inhibition at 15 mg/kg, po administered once daily for 9 to 18 days relative to control. Type of test: functional. To be noted: time 9-18 day, read-out: TGI.
Test [10] deals with HCT-116. The test can be described thus: Antitumor activity against human HCT-116 cells xenografted in nude mouse assessed as tumor growth inhibition at 3.3 mg/kg administered via pump for 9 days relative to control. Type of test: functional. As to conditions: HCT-116, 216 h, time 9 day, read-out: TGI.
The subject of test [11] is HCT-116. Briefly: Antitumor activity against human HCT-116 cells xenografted in nude mouse assessed as tumor growth inhibition at 1.1 mg/kg administered via pump for 9 days relative to control. As to conditions: HCT-116, 216 h, time 9 day, read-out: TGI. Type of test: functional.
Test [12] concerns HCT-116. The test can be described thus: Antitumor activity against human HCT-116 cells xenografted in nude mouse assessed as reduction in Ki67 administered orally twice daily for 6 days by immunohistochemical analysis. To be noted: dose 15-25 mg/kg, route po, time 6.0 day. Type of test: functional.
Test [13] deals with Serine/threonine-protein kinase PAK 4 (Homo sapiens, UniProt O96013). To be noted: dose 50.0 µM.
Sequence of Serine/threonine-protein kinase PAK 4 (O96013 whole entry, looked up): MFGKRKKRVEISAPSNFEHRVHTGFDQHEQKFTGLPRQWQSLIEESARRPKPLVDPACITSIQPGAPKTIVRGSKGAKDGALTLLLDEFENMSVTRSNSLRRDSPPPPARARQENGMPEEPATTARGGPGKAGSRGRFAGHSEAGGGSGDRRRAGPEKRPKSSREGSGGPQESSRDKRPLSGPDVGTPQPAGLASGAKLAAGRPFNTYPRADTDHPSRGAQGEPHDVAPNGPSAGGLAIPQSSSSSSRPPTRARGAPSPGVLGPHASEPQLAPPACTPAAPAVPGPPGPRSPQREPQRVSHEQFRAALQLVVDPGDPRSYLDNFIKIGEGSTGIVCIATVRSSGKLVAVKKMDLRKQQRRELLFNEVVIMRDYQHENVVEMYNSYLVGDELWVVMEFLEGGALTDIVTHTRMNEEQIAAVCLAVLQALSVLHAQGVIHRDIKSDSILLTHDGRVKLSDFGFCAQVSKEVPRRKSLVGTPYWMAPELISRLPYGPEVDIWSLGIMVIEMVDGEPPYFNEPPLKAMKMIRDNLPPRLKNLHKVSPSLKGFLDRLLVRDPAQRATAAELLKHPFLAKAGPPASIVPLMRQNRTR

As usually defined, the IC50 is the concentration needed to halve the response being measured. For orientation: inhibition means the share of the control response that was lost under treatment. Broadly, the Ki is a dissociation constant, usually derived from enzyme kinetics or from competition with a known ligand.

Sequence of Tyrosine-protein kinase Yes (P07947 whole entry): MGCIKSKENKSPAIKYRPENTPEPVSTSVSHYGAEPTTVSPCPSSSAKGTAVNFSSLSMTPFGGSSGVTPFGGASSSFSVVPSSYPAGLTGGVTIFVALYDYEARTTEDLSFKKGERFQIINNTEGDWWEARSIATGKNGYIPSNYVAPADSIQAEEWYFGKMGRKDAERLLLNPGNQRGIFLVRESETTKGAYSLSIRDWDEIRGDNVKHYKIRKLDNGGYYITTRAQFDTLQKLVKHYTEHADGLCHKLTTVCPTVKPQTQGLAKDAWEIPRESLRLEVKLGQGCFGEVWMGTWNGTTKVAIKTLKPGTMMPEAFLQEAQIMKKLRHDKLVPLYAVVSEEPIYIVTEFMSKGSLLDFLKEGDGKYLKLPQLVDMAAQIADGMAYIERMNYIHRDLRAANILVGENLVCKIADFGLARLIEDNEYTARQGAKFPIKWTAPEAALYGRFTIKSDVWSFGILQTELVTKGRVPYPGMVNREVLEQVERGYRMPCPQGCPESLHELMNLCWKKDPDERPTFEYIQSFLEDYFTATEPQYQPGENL

For `Cc1nc(Nc2n[nH]c3c2CN(C(=O)N[C@H](CN(C)C)c2ccccc2)C3(C)C)c2sccc2n1` [PF-03758309], the 50% inhibitory concentration (IC50) came to 10000 nM in test [1]; 22 nM in the test on NCI-H1573; 25 nM in the test with NCI-H23; 856 nM in the test on PANC-1; 2.18 nM with HCC827; 7.7 nM with NCI-H358. For the same compound, the IC50 in the test with HCC38 is 0.52 nM; in the test with MDA-MB-468, 0.63 nM; in the test with MDA-MB-436 it was 0.79 nM; with MDA-MB-361, 6.9 nM; in [4], 47 nM; in [5], 55 nM. Further, the IC50 in test [6] was 513 nM; in test [7], 407 nM; in [8], 568 nM. Moreover, the inhibition in test [2] worked out at 95%. Further, the Ki in test [3] is 26 nM. For the same compound, the values for the Activity with HCT-116 [9] and with HCT-116 [12] were 49.41% and “Dose-Dependent Effect”, respectively. Besides, the inhibition in vivo at 15 mg/kg in the test with M24met was 72%. Also, the inhibition in vivo at 3.3 mg/kg in the test on HCT-116 [10] came out at 114%. The inhibition in vivo at 1.1 mg/kg in the test with HCT-116 [11] came out at 104%. The deltaH in test [13] is -5 kcal/mol.
